Experimental data published in ChEMBL document CHEMBL1123272, “Comparison of (-)-eseroline with (+)-eseroline and dihydroseco analogues in antinociceptive assays: confirmation of rubreserine structure by X-ray analysis” (1986).
Activity calls are given as the source filed them. No cut-off for these calls is given here.

Legend:
Mus musculus [1] = test: Compound was tested in vivo for narcotic agonist activity (dose in sc, mg/kg) in mice using tail flick assay; I = Inactive at 1,10, 30 mg/kg; format: functional, organism-based; design: dose 30 mg/kg
Mus musculus [2] = test: Compound was tested in vivo for narcotic agonist activity (dose in sc, mg/kg) in mice using phenylquinone assay; I = Inactive at 1,10, 30 mg/kg; format: functional, organism-based; design: dose 30 mg/kg
Mus musculus [3] = test: Compound was tested in vivo for narcotic agonist activity (dose in sc, mg/kg) in mice using hot plate assay; I = Inactive at 1,10, 30 mg/kg; format: functional, organism-based; design: dose 30 mg/kg
Mus musculus [4] = test: Compound was tested in vivo for narcotic antagonist activity (dose in sc, mg/kg) in mice using tail flick antagonism assay; format: functional
Outline: (§1)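 Mouse tail-flick antagonism assay against morphine, with the test compound given subcutaneously and doses in mg/kg. It was run by an outside laboratory (Medical College of Virginia).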

Mus musculus [5] = test: Compound was tested in vivo for narcotic agonist activity (dose in sc, mg/kg) in mice using hot plate assay; format: functional
Outline: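 Mouse hot-plate test for narcotic agonist activity with subcutaneous dosing. Values are in mg/kg with 95% confidence limits.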

Mus musculus [6] = test: Compound was tested in vivo for narcotic antagonist activity (dose in sc, mg/kg) in mice using tail flick antagonism assay; I = Inactive at 1,10, 30 mg/kg; format: functional, organism-based; design: dose 30 mg/kg; outline: as §1
Mus musculus [7] = test: Compound was tested in vivo for narcotic agonist activity (dose in sc, mg/kg) in mice using tail flick assay.; format: functional
Mus musculus [8] = test: Compound was tested in vivo for narcotic agonist activity (dose in sc, mg/kg) in mice using phenylquinone assay.; format: functional
Mus musculus [9] = test: Compound was tested in vivo for narcotic antagonist activity (dose in sc, mg/kg) in mice using tail flick antagonism assay; I =inactive at 1, 10, 30 mg/kg; format: functional, organism-based; design: dose 30 mg/kg; outline: as §1
Mus musculus [10] = test: Compound was tested in vivo for narcotic agonist activity (dose in sc, mg/kg) in mice using tail flick assay; format: functional
Mus musculus [11] = test: Compound was tested in vivo for narcotic agonist activity (dose in sc, mg/kg) in mice using phenylquinone assay; format: functional

Compound	Activity (Mus musculus [1])	Activity (Mus musculus [3])	Activity (Mus musculus [5])	Activity (Mus musculus [6])	Activity (Mus musculus [8])	other results
C=CCN1CC[C@]23c4c5ccc(O)c4O[C@H]2C(=O)CC[C@@]3(O)[C@H]1C5 [NALOXONE]	inactive	inactive				Activity (Mus musculus [2]): inactive; Activity (Mus musculus [4]): 0.03
CN1CC[C@@]2(C)c3cc(O)ccc3N(C)[C@@H]12			1.6	inactive	0.7	Activity (Mus musculus [7]): 2.3
CN1CC[C@]23c4c5ccc(O)c4O[C@H]2[C@@H](O)C=C[C@H]3[C@H]1C5 [MORPHINE]			1.3			Activity (Mus musculus [9]): inactive; Activity (Mus musculus [10]): 5.8; Activity (Mus musculus [11]): 0.23
CN1CC[C@]2(C)c3cc(O)ccc3N(C)[C@H]12	inactive	inactive		inactive	2.3	
CN1c2ccc(O)cc2[C@]2(C)CCN[C@H]12		inactive				
